Series [1] has as its target Metabotropic glutamate receptor 1 (Rattus norvegicus, UniProt P23385). Briefly: Antagonist activity at rat mGluR1. Format: functional. An outline of the steps:
(§1)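 Receptor binding assays: IC50 on human mGlu1 and mGlu5 receptors, Ki on rat mGlu1 receptor. Each value is the average of at least three measurements. Standard error 10%, with assay-to-assay variability under twofold.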

For series [2], the target named is Metabotropic glutamate receptor 5 (Homo sapiens, UniProt P41594). Briefly: Antagonist activity at human mGluR5. It is filed as functional. An outline of the steps:
as §1

In series [3] the test system is Rattus norvegicus. Briefly: Inhibition of neuropathic pain in po dosed rat spinal nerve ligation model. It is filed as functional.
Series [4] in a line: Permeability of the compound in human Caco2 cells. The settings on record: Caco-2, read-out: permeability. It is filed as ADME, cell-based.
Series [5] is described as follows: Drug efflux assessed as P-gp-mediated efflux by efflux substrate assay. Format: ADME.
Series [6] relates to Rattus norvegicus. Put plainly: AUC in rat 10 mg/kg. It is filed as ADME, organism-based, Plasma. The note with it: in vivo. On the set-up: dose 10 mg/kg.
Series [7] is described as follows: Drug level in rat brain at 10 mg/kg measured at 6 hrs post dose. The settings on record: read-out: Drug uptake. On the set-up: dose 10 mg/kg. Format: ADME, organism-based.
Series [8] is described as follows: Ratio of drug level in brain to plasma in rat at 10 mg/kg. It is filed as ADME, organism-based. On the set-up: dose 10 mg/kg. The note with it: read-out: BPR.
Series [9] is described as follows: Bioavailability in rat at 10 mg/kg. It is filed as ADME, organism-based. The note with it: in vivo.
Series [10] concerns the target Voltage-gated inwardly rectifying potassium channel KCNH2 (Homo sapiens, UniProt Q12809). Put plainly: Inhibition of human ERG.

Sequence of Voltage-gated inwardly rectifying potassium channel KCNH2 (Q12809 whole entry): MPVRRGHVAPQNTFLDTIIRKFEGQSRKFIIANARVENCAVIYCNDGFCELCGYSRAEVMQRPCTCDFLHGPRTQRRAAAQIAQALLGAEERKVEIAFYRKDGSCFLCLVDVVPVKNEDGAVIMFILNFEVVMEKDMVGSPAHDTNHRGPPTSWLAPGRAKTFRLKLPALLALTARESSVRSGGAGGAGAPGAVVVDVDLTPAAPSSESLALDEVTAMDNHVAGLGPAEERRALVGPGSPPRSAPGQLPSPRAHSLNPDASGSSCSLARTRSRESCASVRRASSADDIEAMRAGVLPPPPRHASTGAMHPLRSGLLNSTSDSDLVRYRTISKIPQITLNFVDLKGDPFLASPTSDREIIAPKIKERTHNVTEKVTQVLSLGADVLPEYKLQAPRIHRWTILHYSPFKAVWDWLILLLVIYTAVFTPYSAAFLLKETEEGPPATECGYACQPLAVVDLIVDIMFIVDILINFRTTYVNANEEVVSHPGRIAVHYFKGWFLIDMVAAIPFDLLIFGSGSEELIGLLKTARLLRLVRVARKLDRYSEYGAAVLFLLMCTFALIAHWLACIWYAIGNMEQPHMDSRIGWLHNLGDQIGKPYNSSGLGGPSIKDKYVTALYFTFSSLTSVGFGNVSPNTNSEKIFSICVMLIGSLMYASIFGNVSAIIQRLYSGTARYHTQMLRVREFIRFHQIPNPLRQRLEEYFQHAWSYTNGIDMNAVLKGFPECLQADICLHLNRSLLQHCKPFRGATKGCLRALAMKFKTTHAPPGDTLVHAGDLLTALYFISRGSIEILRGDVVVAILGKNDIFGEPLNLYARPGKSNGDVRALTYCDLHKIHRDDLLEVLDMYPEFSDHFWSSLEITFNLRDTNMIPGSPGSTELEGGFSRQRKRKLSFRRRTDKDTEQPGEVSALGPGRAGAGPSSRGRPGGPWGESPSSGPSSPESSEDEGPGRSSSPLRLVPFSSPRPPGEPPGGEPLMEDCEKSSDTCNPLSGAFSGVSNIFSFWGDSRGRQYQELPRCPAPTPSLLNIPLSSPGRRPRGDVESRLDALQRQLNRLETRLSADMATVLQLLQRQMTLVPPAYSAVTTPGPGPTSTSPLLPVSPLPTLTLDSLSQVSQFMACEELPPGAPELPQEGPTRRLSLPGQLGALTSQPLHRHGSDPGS
Sequence of Metabotropic glutamate receptor 5 (P41594 whole entry): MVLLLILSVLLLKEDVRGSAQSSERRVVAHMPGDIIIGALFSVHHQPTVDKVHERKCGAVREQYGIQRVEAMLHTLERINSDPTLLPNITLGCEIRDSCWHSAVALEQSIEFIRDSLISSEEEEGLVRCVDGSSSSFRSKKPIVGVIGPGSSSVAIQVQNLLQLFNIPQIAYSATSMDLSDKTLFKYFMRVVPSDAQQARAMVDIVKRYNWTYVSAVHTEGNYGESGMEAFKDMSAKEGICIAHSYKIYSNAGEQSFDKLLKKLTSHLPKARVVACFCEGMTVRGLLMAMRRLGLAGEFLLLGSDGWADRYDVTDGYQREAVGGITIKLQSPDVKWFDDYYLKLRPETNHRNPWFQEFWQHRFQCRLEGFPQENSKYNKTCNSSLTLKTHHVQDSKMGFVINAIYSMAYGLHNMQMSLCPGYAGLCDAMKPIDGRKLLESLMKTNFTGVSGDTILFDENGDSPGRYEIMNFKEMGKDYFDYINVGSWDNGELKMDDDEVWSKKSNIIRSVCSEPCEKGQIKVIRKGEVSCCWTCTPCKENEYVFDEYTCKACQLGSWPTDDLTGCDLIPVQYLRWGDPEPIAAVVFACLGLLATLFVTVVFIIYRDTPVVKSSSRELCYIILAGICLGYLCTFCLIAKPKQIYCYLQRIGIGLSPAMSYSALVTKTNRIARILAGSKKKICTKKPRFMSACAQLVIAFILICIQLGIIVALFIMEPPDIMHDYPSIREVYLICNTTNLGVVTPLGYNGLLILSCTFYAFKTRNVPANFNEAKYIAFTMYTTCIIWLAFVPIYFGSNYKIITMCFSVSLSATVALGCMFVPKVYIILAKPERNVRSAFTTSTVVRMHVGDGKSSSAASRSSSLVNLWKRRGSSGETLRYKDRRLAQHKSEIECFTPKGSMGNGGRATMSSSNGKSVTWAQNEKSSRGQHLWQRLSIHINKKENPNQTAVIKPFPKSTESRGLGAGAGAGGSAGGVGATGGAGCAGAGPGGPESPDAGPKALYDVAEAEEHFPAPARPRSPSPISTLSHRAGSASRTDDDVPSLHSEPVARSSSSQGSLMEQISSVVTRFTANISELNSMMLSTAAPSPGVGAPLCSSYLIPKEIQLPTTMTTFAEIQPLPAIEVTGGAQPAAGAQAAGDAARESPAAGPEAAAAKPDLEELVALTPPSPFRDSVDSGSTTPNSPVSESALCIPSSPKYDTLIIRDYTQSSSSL
Sequence of Metabotropic glutamate receptor 1 (P23385 whole entry): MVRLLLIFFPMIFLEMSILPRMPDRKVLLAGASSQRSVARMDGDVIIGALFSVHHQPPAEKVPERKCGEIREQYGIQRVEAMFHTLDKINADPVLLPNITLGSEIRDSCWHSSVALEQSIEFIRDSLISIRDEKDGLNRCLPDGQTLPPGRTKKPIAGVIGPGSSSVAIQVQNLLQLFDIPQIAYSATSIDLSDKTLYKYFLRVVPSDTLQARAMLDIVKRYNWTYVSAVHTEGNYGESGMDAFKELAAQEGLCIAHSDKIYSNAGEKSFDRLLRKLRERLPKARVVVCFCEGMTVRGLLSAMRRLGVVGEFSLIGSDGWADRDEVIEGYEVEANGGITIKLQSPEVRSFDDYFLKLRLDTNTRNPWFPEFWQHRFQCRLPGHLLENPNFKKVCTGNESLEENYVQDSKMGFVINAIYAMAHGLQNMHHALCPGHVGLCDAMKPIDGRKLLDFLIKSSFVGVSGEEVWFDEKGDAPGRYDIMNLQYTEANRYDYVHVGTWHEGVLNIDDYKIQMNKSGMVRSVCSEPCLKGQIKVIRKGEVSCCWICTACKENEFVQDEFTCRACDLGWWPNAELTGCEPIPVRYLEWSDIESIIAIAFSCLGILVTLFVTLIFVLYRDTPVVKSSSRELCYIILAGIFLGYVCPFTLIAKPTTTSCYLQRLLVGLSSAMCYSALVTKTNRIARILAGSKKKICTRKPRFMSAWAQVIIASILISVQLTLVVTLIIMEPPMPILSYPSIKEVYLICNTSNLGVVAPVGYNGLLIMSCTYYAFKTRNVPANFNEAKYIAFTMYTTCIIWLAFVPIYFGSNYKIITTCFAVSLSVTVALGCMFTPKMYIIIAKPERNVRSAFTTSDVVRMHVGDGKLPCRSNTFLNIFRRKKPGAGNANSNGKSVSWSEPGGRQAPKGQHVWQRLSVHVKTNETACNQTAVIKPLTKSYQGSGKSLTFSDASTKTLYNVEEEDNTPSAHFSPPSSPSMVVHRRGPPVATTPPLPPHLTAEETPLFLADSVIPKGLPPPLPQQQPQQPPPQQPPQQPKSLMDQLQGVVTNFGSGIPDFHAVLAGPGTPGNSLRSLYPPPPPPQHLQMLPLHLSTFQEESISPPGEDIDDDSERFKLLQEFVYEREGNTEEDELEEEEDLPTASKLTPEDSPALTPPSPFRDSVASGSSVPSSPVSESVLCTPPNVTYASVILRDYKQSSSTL

Regarding `C#CCNc1ccnc2sc3c(=O)n(-c4ccc(Cl)cc4)cnc3c12`, the Ki in series [1] worked out at 0.6 nM. Moreover, the IC50 in series [2] was over 3000 nM. The molecule further yielded a median effective dose (ED50) in the series on Rattus norvegicus [3] of 3.3 mg/kg. Further, the Papp in [4] amounted to 43 ×10⁻⁶ cm/s. In addition, the Activity entry in [5] was “Not Active”. This molecule displayed an area under the curve (AUC) in the series on Rattus norvegicus [6] of 427 ng·h/mL. Also, the concentration at 6 h in series [7] stood at 67 ng/g. In [8], the Kp worked out at 1.8. The same molecule showed a bioavailability in series [9] of 16%. Further, the “inhibition (INH)” value in series [10] is “Not Active”.

The values above are taken from ChEMBL document CHEMBL1781946, “Tricyclic thienopyridine-pyrimidones/thienopyrimidine-pyrimidones as orally efficacious mGluR1 antagonists for neuropathic pain” (Bioorg Med Chem Lett, 2009).
